Data on 16 compounds can be found in PubChem BioAssay.

Active and inactive are the calls of the source.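 The calls were made as follows, unless noted: active = viability at or below 10% of carrier control in both of two separate runs; inconclusive = viability at or below 10% in only one of the two runs; inactive = the rest.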

For orientation: viability means a read-out of living cells in per cent, often relative to untreated cells. The term inhibition denotes the relative decrease from the control value, in per cent.

A short description of test [1]: reducers of endogenous Her2 protein level, primary screen, SKBR3 breast tumor cells, AlphaScreen, ATP viability (AID 461;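 active = Her2 level under about 52% in both replicate screens, with viability over 70% of control, limit read from the data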;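 as to Her2 level: lower value means less Her2 protein in the cells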;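 as to viability: percent of carrier control wells set as 100% viability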). The conditions noted are these: 18-24 h, measured here: SKBR3 viability, ATP luminescence, at 10 µM. Background: Alpha assays give light when donor and acceptor beads are brought close together.
Test [2] concerns the target Receptor tyrosine-protein kinase erbB-2 (Homo sapiens) (UniProt P04626). The test is described as above. The conditions noted are these: 18-24 h, at 10 µM, stronger effect = lower value.
Test [3] can be described thus: SK-BR-3 cell growth inhibitors, pilot screen, 24 h, human (AID 572).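 Also: compound exposure lasted between 18 and 24 h rather than exactly 24 h; 100% = carrier-treated control wells.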 The conditions noted are these: SK-BR-3 viability, CellTiter-Glo luminescence, at 10 µM, stronger effect = lower value. A general note: Cellular ATP, detected with luciferase, serves as a proxy for viable cell number.
Test [4] in a line: HUVEC growth inhibition – cell-based, human, primary screen (AID 575;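 active = viability at or below 30% in both replicate assays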;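 also: 100% = median of untreated cell wells with 0.1% DMSO on each plate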). The conditions noted are these: HUVEC proliferation, CellTiter-Glo luminescence, 72 h; at 10 µM; stronger effect = lower value. The method, boiled down:
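System: primary human umbilical vein endothelial cells; Quantity: 1250 endothelial cells in each well; Buffer or medium: supplemented EBM, 2% fetal bovine serum; Doses: one dose, 10 µM final, 0.1% DMSO; Incubation: 72 h compound incubation; Technique: ATP-based CellTiter-Glo luminescent read; Evaluation: percent of median DMSO-control luminescence; Controls: vehicle and MePR control wells.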

Test [5] can be described thus: growth inhibitors of H69AR lung tumor, primary screen, human, duplicate replicates (AID 580;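 active = viability at or under a set limit in both replicates, limit being median viability minus 3 SD, cut at about 48% in these data, passing the limit was not always enough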;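 also: 100% = mean luminescence of untreated wells and 0% = no signal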). To be noted: H69AR lung tumor cells viability, ATP luminescence, 72 h; at 10 µM; stronger effect = lower value.
A short description of test [6]: reversal of MRP1-mediated doxorubicin resistance, pilot screen, H69AR cells, doxorubicin co-treatment (AID 601;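 active = viability loss from added drug above about 55%, and viability with drug at most 40%, in both replicates, limit read from the data, passing the limit was not always enough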). To be noted: CellTiter-Glo, 72 h, at 10 µM; for differential viability (reversal): stronger effect = higher value.
Test [7] is described as follows: 384-well plate pilot, post-Golgi transport modulator project, inhibition of yeast transport mutant growth (AID 636; in the data active = inhibition above about 31%). The conditions noted are these: absorbance 615 nm, about 18 h, stronger effect = higher value.
Test [8] can be described thus: growth suppression of yeast trafficking mutant, preliminary HTS, modulators of trafficking downstream of Golgi apparatus project, 1536-format plate, OD 615 nm (AID 637; in the data active = inhibition above about 30%). The conditions noted are these: yeast transport mutant growth, absorbance 615 nm, 18 h; stronger effect = higher value.
The mark [9] stands for this setting: H69AR cells + 2 uM doxorubicin, measured here: viability with 2 uM doxorubicin, stronger effect = lower value.
[10] abbreviates: H69AR cells, compound alone cytotoxicity.

Receptor tyrosine-protein kinase erbB-2 (Homo sapiens), sequence (P04626 whole entry, looked up): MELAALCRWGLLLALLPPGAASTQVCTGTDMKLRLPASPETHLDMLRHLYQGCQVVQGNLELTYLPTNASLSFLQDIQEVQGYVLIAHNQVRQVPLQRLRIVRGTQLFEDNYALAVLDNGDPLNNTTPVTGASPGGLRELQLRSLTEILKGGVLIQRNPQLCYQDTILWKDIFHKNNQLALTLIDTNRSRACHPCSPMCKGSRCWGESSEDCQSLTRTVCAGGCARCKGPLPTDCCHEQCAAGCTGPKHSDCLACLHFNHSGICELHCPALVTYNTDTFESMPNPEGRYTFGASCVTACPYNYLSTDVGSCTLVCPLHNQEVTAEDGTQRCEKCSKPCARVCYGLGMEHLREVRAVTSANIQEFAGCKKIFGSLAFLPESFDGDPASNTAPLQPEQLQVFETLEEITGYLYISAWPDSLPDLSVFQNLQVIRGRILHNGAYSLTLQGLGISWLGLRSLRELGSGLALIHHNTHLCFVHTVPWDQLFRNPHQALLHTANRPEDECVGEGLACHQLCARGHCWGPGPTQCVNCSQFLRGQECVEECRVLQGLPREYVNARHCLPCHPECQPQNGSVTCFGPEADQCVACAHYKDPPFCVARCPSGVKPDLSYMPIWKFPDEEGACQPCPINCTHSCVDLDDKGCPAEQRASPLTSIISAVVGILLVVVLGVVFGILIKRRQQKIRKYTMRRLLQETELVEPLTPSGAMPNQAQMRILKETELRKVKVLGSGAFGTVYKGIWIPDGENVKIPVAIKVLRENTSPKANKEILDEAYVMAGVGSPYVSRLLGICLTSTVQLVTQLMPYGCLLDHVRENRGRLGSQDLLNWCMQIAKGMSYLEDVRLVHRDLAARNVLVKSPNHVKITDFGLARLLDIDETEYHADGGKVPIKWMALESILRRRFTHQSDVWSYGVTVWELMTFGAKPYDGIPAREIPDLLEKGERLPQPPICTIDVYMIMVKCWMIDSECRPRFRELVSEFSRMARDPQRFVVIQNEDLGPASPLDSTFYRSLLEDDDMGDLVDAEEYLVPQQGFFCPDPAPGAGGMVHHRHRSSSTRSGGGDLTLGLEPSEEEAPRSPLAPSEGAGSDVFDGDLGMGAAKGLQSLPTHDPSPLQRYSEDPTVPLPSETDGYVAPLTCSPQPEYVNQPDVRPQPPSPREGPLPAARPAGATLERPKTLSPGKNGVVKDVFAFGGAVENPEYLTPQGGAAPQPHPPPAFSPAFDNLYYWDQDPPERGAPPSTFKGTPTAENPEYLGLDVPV

With `CCn1c(=O)cc(OCC(=O)NC2CCCCC2)c2ccccc21`, the viability was 86% in test [1]; 86% (inactive) in test [3]; 91.5% (inactive) in test [4]; 87% (inactive) in test [5]; 77.5% in test [6] (setting [9]); 87% in test [6] (setting [10]). In addition, the Her2 level in test [2] is 98.5% (inactive). In addition, in test [6] (H69AR cells + 2 uM doxorubicin), the differential viability (reversal) was 9.56% (inactive). Further, the figures for the inhibition in test [7] and in test [8] were -0.77% (inactive) and 0% (inactive), respectively.
For the compound `COc1cc(OC)cc(C(=O)N2c3ccc(F)cc3CCC2C)c1` (stereo not given), the viability in test [1] is 94.5%; in test [3], 94.5% (inactive); in test [4], 112% (inactive); in test [5], 97.5% (inactive); in test [6] (setting [9]), 90.7%; in test [6] (setting [10]) it was 97.5%. Also, in test [2], the Her2 level is 89% (inactive). Moreover, the differential viability (reversal) in test [6] (H69AR cells + 2 uM doxorubicin) is 6.82% (inactive). Besides, the inhibition is -0.14% (inactive) in test [7] and -3.02% (inactive) in test [8].
Regarding `Cc1ccc2cc3cc(C(=O)NCCN4CCOCC4)oc3nc2c1`, the viability in test [1] is 99%; in test [3], 99% (inactive); in test [4] it was 86% (inactive); in test [5], 96.6% (inactive); in test [6] (setting [9]) it was 86.6%; in test [6] (setting [10]) it was 96.6%. For the same compound, the Her2 level in test [2] is 79.5% (inactive). Besides, the differential viability (reversal) in test [6] (H69AR cells + 2 uM doxorubicin) is 9.98% (inactive). The inhibition is -5.13% (inactive) in test [7] and 8.67% (inactive) in test [8].
For the compound `O=C(CSc1nnc(-c2ccc(Br)o2)n1Cc1ccccc1)c1ccccc1F`, the viability in test [1] is 81.5%; in test [3], 81.5% (inactive); in test [4], 86.3% (inactive); in test [5], 64.7% (inactive); in test [6] (setting [9]), 75.9%; in test [6] (setting [10]) it was 64.7%. The Her2 level in test [2] is 91% (inactive). The differential viability (reversal) in test [6] (H69AR cells + 2 uM doxorubicin) is -11.2% (inactive). Also, the inhibition was 3.11% (inactive) in test [7] and -2.13% (inactive) in test [8].
Consider `C=CCn1c(SCC(=O)c2ccc(OC)cc2)nnc1C(C)NC(=O)c1cccs1` (stereo not given), for which the viability in test [1] was 102%; in test [3] it was 102% (inactive); in test [4] it was 90.9% (inactive); in test [5], 87% (inactive); in test [6] (setting [9]) it was 92.4%; in test [6] (setting [10]), 87%. Moreover, in test [2], the Her2 level was 88.5% (inactive). For the same compound, in test [6] (H69AR cells + 2 uM doxorubicin), the differential viability (reversal) is -5.4% (inactive). In addition, the values for the inhibition in test [7] and in test [8] were -0.26% (inactive) and 7.67% (inactive), respectively.
In the case of `CCOC(=O)c1cc2n(n1)C(C(F)(F)C(F)(F)F)CC(C)N2` (stereo not given), the viability in test [1] was 92%; in test [3], 92% (inactive); in test [4], 105% (inactive); in test [5], 97.3% (inactive); in test [6] (setting [9]), 93%; in test [6] (setting [10]) it was 97.3%. Further, in test [2], the Her2 level is 93.5% (inactive). Moreover, in test [6] (H69AR cells + 2 uM doxorubicin), the differential viability (reversal) is 4.36% (inactive). Further, the inhibition in test [7] was -3.73% (inactive); in test [8], -0.32% (inactive).
As to `Cn1c(-c2ccccc2)cc(=O)c2ccccc21`, the viability in test [1] is 98.5%; in test [3], 98.5% (inactive); in test [4], 102% (inactive); in test [5] it was 96.6% (inactive); in test [6] (setting [9]) it was 103%; in test [6] (setting [10]), 96.6%. Further, in test [2], the Her2 level was 109% (inactive). Moreover, in test [6] (H69AR cells + 2 uM doxorubicin), the differential viability (reversal) is -6.83% (inactive). Further, the inhibition is -1.43% (inactive) in test [7] and -2.13% (inactive) in test [8].
For the compound `O=C(CCN1C(=O)C2C3C=CC(C3)C2C1=O)N1CCN(c2ccccc2Cl)CC1` (stereo not given), the viability in test [1] is 97%; in test [3], 97% (inactive); in test [4], 82.3% (inactive); in test [5], 96% (inactive); in test [6] (setting [9]), 87.8%; in test [6] (setting [10]) it was 96%. For the same compound, the Her2 level in test [2] was 89.5% (inactive). Also, the differential viability (reversal) in test [6] (H69AR cells + 2 uM doxorubicin) was 8.21% (inactive). The inhibition was -5% (inactive) in test [7] and -3.17% (inactive) in test [8].
In the case of `COCC(=O)N(Cc1cc2cc(OC)ccc2[nH]c1=O)c1ccccc1`, the viability is 104% in test [1]; 104% (inactive) in test [3]; 90.3% (inactive) in test [4]; 90.4% (inactive) in test [5]; 86.5% in test [6] (setting [9]); 90.4% in test [6] (setting [10]). For the same compound, the Her2 level in test [2] was 112% (inactive). In addition, in test [6] (H69AR cells + 2 uM doxorubicin), the differential viability (reversal) was 3.91% (inactive). The inhibition in test [7] is -2.86% (inactive); in test [8] it was -6% (inactive).
For `O=C(NCc1ccc2c(c1)OCO2)c1ccccn1`, the viability in test [1] is 98.5%; in test [3] it was 98.5% (inactive); in test [4], 92.8% (inactive); in test [5], 88.5% (inactive); in test [6] (setting [9]) it was 85.2%; in test [6] (setting [10]) it was 88.5%. For the same compound, the Her2 level in test [2] is 107% (inactive). Besides, the differential viability (reversal) in test [6] (H69AR cells + 2 uM doxorubicin) was 3.29% (inactive). For the same compound, the inhibition in test [7] was -6.27% (inactive); in test [8], -12.1% (inactive).
As for `CCCSc1nc2c(c(=O)[nH]c(=O)n2C)n1CCc1ccccc1`, the viability in test [1] was 89.5%; in test [3] it was 89.5% (inactive); in test [4] it was 83.8% (inactive); in test [5], 86.8% (inactive); in test [6] (setting [9]), 96.6%; in test [6] (setting [10]) it was 86.8%. In test [2], the Her2 level is 92% (inactive). In test [6] (H69AR cells + 2 uM doxorubicin), the differential viability (reversal) is -9.79% (inactive). In addition, the inhibition in test [7] is -7.47% (inactive); in test [8], 7.42% (inactive).
As to `CC(=O)N1CCC2(CC1)CC(=O)c1cc(OCC(=O)NCc3ccc(C)cc3)ccc1O2`, the viability in test [1] is 97%; in test [3], 97% (inactive); in test [4], 99.4% (inactive); in test [5] it was 90% (inactive); in test [6] (setting [9]), 90.3%; in test [6] (setting [10]), 90%. The Her2 level in test [2] is 84% (inactive). Further, the differential viability (reversal) in test [6] (H69AR cells + 2 uM doxorubicin) is -0.255% (inactive). For the same compound, the values for the inhibition in test [7] and in test [8] were -2.76% (inactive) and 0.91% (inactive), respectively.
Regarding `CN(C)C=Nc1nonc1N`, the viability was 110% in test [1]; 110% (inactive) in test [3]; 95.3% (inactive) in test [4]; 94.1% (inactive) in test [5]; 91.4% in test [6] (setting [9]); 94.1% in test [6] (setting [10]). For the same compound, in test [2], the Her2 level is 106% (inactive). Moreover, the differential viability (reversal) in test [6] (H69AR cells + 2 uM doxorubicin) is 2.63% (inactive). Besides, the inhibition in test [7] was -5.53% (inactive); in test [8] it was 1.97% (inactive).
Regarding `Cn1nc(C(=O)Nc2cccc(C(F)(F)F)c2)ccc1=O`, the viability in test [1] is 95.5%; in test [3], 95.5% (inactive); in test [4], 107% (inactive); in test [5], 91.5% (inactive); in test [6] (setting [9]), 84.7%; in test [6] (setting [10]), 91.5%. Moreover, in test [2], the Her2 level was 92% (inactive). The differential viability (reversal) in test [6] (H69AR cells + 2 uM doxorubicin) is 6.87% (inactive). Further, the figures for the inhibition in test [7] and in test [8] were -3.29% (inactive) and 1.45% (inactive), respectively.
As to `CC1CCN(C(=O)CSc2nnc(-c3ccc(S(=O)(=O)N4CCOCC4)cc3)n2C)CC1`, the viability in test [1] is 108%; in test [3], 108% (inactive); in test [4], 93.7% (inactive); in test [5], 88.3% (inactive); in test [6] (setting [9]), 93.1%; in test [6] (setting [10]), 88.3%. Moreover, the Her2 level in test [2] is 109% (inactive). Also, the differential viability (reversal) in test [6] (H69AR cells + 2 uM doxorubicin) was -4.8% (inactive). Besides, the figures for the inhibition in test [7] and in test [8] were -4.4% (inactive) and -2.62% (inactive), respectively.
`COCCSc1ccccc1C(=O)Nc1nncs1`: the viability is 88% in test [1]; 88% (inactive) in test [3]; 96.2% (inactive) in test [4]; 92.5% (inactive) in test [5]; 89.2% in test [6] (setting [9]); 92.5% in test [6] (setting [10]). The Her2 level in test [2] was 102% (inactive). Moreover, the differential viability (reversal) in test [6] (H69AR cells + 2 uM doxorubicin) was 3.37% (inactive). Moreover, the inhibition was -4.73% (inactive) in test [7] and 2.22% (inactive) in test [8].
